Rows were chosen to be rich in hits. Some 1.5% of all compounds tested hit in one or more screens of this group.
CXCR6 block – CXCR6 receptor inhibitors, primary screen, cell-based, beta-arrestin, luminescence, CHO-K1 PathHunter, 1536-well; inhibition, % at 20 µM; 360,000 tested, 0.36% active; in the data active = inhibition above about 34%, passing the limit was not always enough;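 note: antagonist mode with CXCL16 agonist at 10 nM final; 0% = 10 nM CXCL16 with DMSO and 100% = unstimulated wells without agonist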
CCR6 antagonist – CCR6 receptor antagonists, primary screen, cell-based, CHO-K1, luminescence, beta-arrestin, uHTS | C-C chemokine receptor type 6 (Homo sapiens), P51684 | CHO-K1 CCR6 PathHunter beta-arrestin, CCL20-stimulated | inhibition, % at 20 µM | 340,000 tested, 0.49% active | AID 493098, 2011;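 active = compounds whose inhibition of the agonist-driven luminescence signal at 20 µM reaches about 50%, limit read from the data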;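 note: cells stimulated with CCL20 at 14 nM final; plate controls were DMSO with CCL20 for no effect and DMSO without agonist for full effect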
APJ ag – agonists of human apelin receptor APJ, primary screen, CHO-K1 cells, PathHunter beta-arrestin, luminescence; 0% DMSO wells, 100% apelin; activation, % at 20 µM; 330,000 tested, 0.11% active; AID 2520, 2010;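 active = activation more than six SD over the plate average, tested at 20 µM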;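 note: 0% = DMSO alone and 100% = apelin-13 at 10 nM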
Target sequence (P35414 whole entry, looked up): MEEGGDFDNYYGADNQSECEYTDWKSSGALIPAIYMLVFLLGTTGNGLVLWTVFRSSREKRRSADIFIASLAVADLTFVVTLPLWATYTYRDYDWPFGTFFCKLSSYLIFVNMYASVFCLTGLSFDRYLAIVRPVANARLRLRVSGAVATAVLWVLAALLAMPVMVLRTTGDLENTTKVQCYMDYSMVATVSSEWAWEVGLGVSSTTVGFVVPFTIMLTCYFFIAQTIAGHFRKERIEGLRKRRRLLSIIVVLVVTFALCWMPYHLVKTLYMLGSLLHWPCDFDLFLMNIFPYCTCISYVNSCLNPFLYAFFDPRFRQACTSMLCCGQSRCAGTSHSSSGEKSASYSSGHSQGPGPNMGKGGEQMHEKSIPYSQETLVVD
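system = engineered CHO-K1 APJ arrestin reporter cells | input = 1000 cells per well | timing = overnight seeding, 90 min compound at 25 °C, 1 h detection | measured by = enzyme-fragment complementation luminescence | read-out = beta-arrestin recruitment to APJ as agonist activity, luminescent signal | control set = negative DMSO alone, positive Apelin-13 at 10 nM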
APJ antag – antagonists of human apelin receptor APJ, primary screen, CHO-K1 cells, beta-arrestin complementation, luminescence. inhibition, % at 20 µM. 330,000 tested, 0.32% active;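 active = inhibition above about 40% at 20 µM, limit read from the data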;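 note: cells challenged with 10 nM apelin-13 agonist together with compound; plate controls were apelin-13 plus DMSO wells for no effect and DMSO wells lacking apelin-13 for full effect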
EBI2 block – EBI2 receptor antagonists, beta-arrestin recruitment, primary screen, cell-based, luminescence, 7a,25-OHC stimulation, uHTS; 360,000 tested, 0.81% active; G-protein coupled receptor 183 (Homo sapiens), P32249; AID 651636, 2012; 7a,25-OHC stimulated; inhibition, % at 5 µM; in the data active = inhibition above about 38%;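 note: enzyme fragment complementation signal reports receptor beta-arrestin coupling in cells; 0% = agonist plus DMSO wells and 100% = wells without agonist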
APJ antag conf – APJ antagonists blocking beta-arrestin recruitment, confirmation, cell-based, luminescence, single concentration, uHTS hits; 950 tested, 66% active; inhibition, % at 20 µM; antagonist mode; shares compounds with APJ antag; AID 2766, 2010; in the data active = inhibition above about 50%
* marks the source's active call; other numbers are inactive results.

What do the screens show for `Oc1ccc(N=Nc2ccc3c(c2)OCCO3)c2ncccc12`?
CXCR6 block: 35; CCR6 antagonist: 54*; APJ ag: -5; APJ antag: 53*; EBI2 block: 8; APJ antag conf: 89*

Results for O=C(c1cccs1)c1cn(CC(=O)N2CCc3ccccc3C2)c2ccccc12 ?
CXCR6 block: 0; CCR6 antagonist: 25; APJ ag: -22; APJ antag: 43*; EBI2 block: -3; APJ antag conf: 28

How did COC(=O)c1cc(N=Nc2sc(N)nc2C)cc(C(=O)OC)c1 do in these assays?
CXCR6 block: 8; CCR6 antagonist: 28; APJ ag: -4; APJ antag: 45*; EBI2 block: 11; APJ antag conf: 27

Results for CCN1/C(=C\c2ccc3cc(C)ccc3[n+]2CC)Sc2cc(C)c(C)cc21 ?
CXCR6 block: 8; CCR6 antagonist: 8; EBI2 block: -4

What do the screens show for `CCN(CC)S(=O)(=O)c1cccc(N=Nc2c(O)c3ccccc3oc2=O)c1`?
CXCR6 block: 29; CCR6 antagonist: 59*; APJ ag: -6; APJ antag: 40*; EBI2 block: 21; APJ antag conf: 50

How did CC1CCCCN1S(=O)(=O)c1ccc(C(=O)N(CCCN(C)C)c2nc3ccc(Br)cc3s2)cc1 (stereo not given) do in these assays?
CXCR6 block: -11; CCR6 antagonist: 16; APJ ag: 18; APJ antag: 48*; EBI2 block: -12; APJ antag conf: 37

How did C[C@@H]1COc2cc(N3CCC[C@@H]3CO)ccc2S(=O)(=O)N1 do in these assays?
CXCR6 block: -3; EBI2 block: -6

How did O=C(NNC(=S)Nc1ccc(Cl)cc1Cl)c1ccc(N2CCOCC2)c([N+](=O)[O-])c1 do in these assays?
CXCR6 block: 25; CCR6 antagonist: 27; APJ ag: -5; APJ antag: 40*; EBI2 block: 9; APJ antag conf: 62*

What do the screens show for `COc1ccc(C)cc1NC(=O)COC(=O)C1CC1`?
CXCR6 block: -2; CCR6 antagonist: 5; APJ ag: 7; APJ antag: 41*; EBI2 block: -1; APJ antag conf: 13

Results for CCCCC[C@@H](C)N1C[C@H](COCc2ccccc2)Oc2cc(N3CC[C@H](N(C)C)C3)ccc2S1(=O)=O ?
CXCR6 block: 3; EBI2 block: 5

What do the screens show for `CCN1CCN(C(=O)/C=C/c2ccc(C)o2)CC1`?
CXCR6 block: 3; CCR6 antagonist: 1; APJ ag: -4; APJ antag: 11; EBI2 block: -3

Results for CCN(CC)CCSc1nnc(Nc2ccccc2)n1-c1ccccc1 ?
CXCR6 block: 6; CCR6 antagonist: -5; APJ ag: -2; APJ antag: 51*; EBI2 block: 10; APJ antag conf: 20

How did O=C1Nc2ccccc2-c2nnnn2C1N1CCC(Cc2ccccc2)CC1 (stereo not given) do in these assays?
EBI2 block: -5

How did COc1cc(/C=C/C(=O)O)ccc1O do in these assays?
CXCR6 block: -5; CCR6 antagonist: 8; APJ ag: -2; APJ antag: 4; EBI2 block: -5

How did Cc1cc(C)nc(NNS(=O)(=O)c2c(F)cc(F)cc2Br)n1 do in these assays?
CXCR6 block: 33; CCR6 antagonist: 47; APJ ag: -11; APJ antag: 67*; EBI2 block: 22; APJ antag conf: 114*

How did O=C1NN(c2ccccc2)C(=O)/C1=C\c1ccc(-c2cc([N+](=O)[O-])ccc2O)o1 do in these assays?
CXCR6 block: 43*; CCR6 antagonist: 62*; APJ ag: -11; APJ antag: 46*; EBI2 block: 17; APJ antag conf: 93*

What do the screens show for `COc1ccccc1-n1c(SCC(=O)NC(C)(C)C)nc(O)cc1=O`?
CXCR6 block: 0; CCR6 antagonist: 0; APJ ag: 1; APJ antag: 11; EBI2 block: -8

Results for CCOc1ccc(NC(=O)CC2C(=O)N(CC)C(=S)N2CCN2CCOCC2)cc1 (stereo not given) ?
CXCR6 block: -9; CCR6 antagonist: -11; APJ ag: -3; APJ antag: 46*; EBI2 block: -1; APJ antag conf: -6

What do the screens show for `O=C1c2ccccc2C(c2nnnn2-c2ccc3c(c2)OCCO3)N1CCc1ccccc1F` (stereo not given)?
CXCR6 block: -9; EBI2 block: 2

How did CN(Cc1ccc(Cl)cc1)C(C(=O)NC1CCCCC1)c1ccnc2ccccc12 (stereo not given) do in these assays?
CXCR6 block: 8; EBI2 block: 4

What do the screens show for `N#CC1=C(N)C(C#N)(C#N)C(c2cccnc2)C2CN(C(=O)OCc3ccccc3)CC=C12` (stereo not given)?
CXCR6 block: 7; CCR6 antagonist: 53*; APJ ag: -8; APJ antag: 50*; EBI2 block: 9; APJ antag conf: 27

How did Cc1ccc(C)c(CN2CCC(CNC(=O)Nc3ccc(Cl)cc3)CC2)c1 do in these assays?
CXCR6 block: -11; CCR6 antagonist: 7; APJ ag: -2; APJ antag: 0; EBI2 block: 21

Results for CN1CCCC(OC(=O)c2cc(Br)ccc2Cl)C1 (stereo not given) ?
CXCR6 block: 0; CCR6 antagonist: 16; APJ ag: -4; APJ antag: 51*; EBI2 block: 3; APJ antag conf: 35

Results for O=C(NNc1ccc(Cl)cc1)c1sccc1Cl ?
CXCR6 block: 8; CCR6 antagonist: 27; APJ ag: -6; APJ antag: 62*; EBI2 block: 21; APJ antag conf: 98*

What do the screens show for `CC(C)N(C)c1ncnc2c1ncn2[C@H]1CN(Cc2ccccc2)C[C@@H](CO)O1`?
CXCR6 block: -6; EBI2 block: 16

Results for O=C(Nc1nc(-c2ccccn2)cs1)c1cc(Cl)ccc1[N+](=O)[O-] ?
CXCR6 block: 59*; CCR6 antagonist: 77*; APJ ag: -8; APJ antag: 72*; EBI2 block: 40*; APJ antag conf: 97*

Results for CCOc1cc2[nH]c(=O)n(CCCCC(=O)N3CCCCCC3)c(=O)c2cc1OCC ?
CXCR6 block: -2; CCR6 antagonist: 11; APJ ag: 3; APJ antag: 44*; EBI2 block: 1; APJ antag conf: 1

How did O=C(c1ccc(Cl)nc1)c1cccs1 do in these assays?
CCR6 antagonist: 3; APJ ag: -1; APJ antag: -23

Bioassay records (PubChem BioAssay)
